A selection: hits, their analogues and other compounds. The true share with any hit is near 2.2%.
HTRA1 inh: inhibitors of human serine peptidase HTRA1; Q92743; recombinant HTRA1, FP-rhodamine activity-based probe, fluorescence polarization; inhibition, % at 5.96 µM; hit rate 0.5% among 340,000; AID 504803; in the data active = inhibition above about 36%
TCR CD3 inh: blocks the human TCR-CD3 interaction | TAMRA-labeled TCR probe fluorescence, biochemical | inhibition, % at 9.4 µM | hit rate 0.37% among 360,000; in the data active = inhibition above about 19%;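 also: recombinant mutant TCR 2C K166C tagged with TAMRA read by polarization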
mABHD4 FP: inhibitors of mouse ABHD4. Q8VD66. purified mABHD4, FP-Rh probe fluorescence polarization. inhibition, % at 8.92 µM. hit rate 0.54% among 370,000;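 active = inhibition exceeding the mean over every tested compound plus 3 SD, cut at about 30% in these data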
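Test system: mABHD4 protein | Buffer or medium: HEPES pH 7.0 buffer, 150 mM NaCl, 0.01% Pluronic F-127 | Probe or stimulus: FP-Rh fluorescent activity-based probe, added after compound pre-incubation | Timing: Pre-incubation 45 min, probe exposure 60 min, at 25 °C | Technique: Fluorescence polarization, excitation 525 nm, emission 598 nm, BODIPY TMR filters | Repeats: Single well per compound (singlicate)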
LEDGF integ inh: blocks HIV-1 LEDGF/p75-dependent DNA integration. TR-FRET IN-LEDGF/p75 DNA integration, Eu/Cy5. inhibition, % at 3.7 µM. hit rate 0.64% among 370,000;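 active = inhibition above the screen-wide mean plus 3 SD, cut at about 13% in these data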;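 also: signal is the Cy5 over europium emission ratio at 671 and 618 nm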
SIAE inh: inhibitors of human sialic acid acetylesterase SIAE. SIAE FP-Rh probe binding, fluorescence polarization. inhibition, % at 9.66 µM. AID 1053197. hit rate 0.69% among 370,000. Q9HAT2;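 active = inhibition above a cutoff: mean of compounds within the control limits plus 3 SD of those, cut at about 17% in these data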
Target sequence (Q9HAT2 whole entry, looked up): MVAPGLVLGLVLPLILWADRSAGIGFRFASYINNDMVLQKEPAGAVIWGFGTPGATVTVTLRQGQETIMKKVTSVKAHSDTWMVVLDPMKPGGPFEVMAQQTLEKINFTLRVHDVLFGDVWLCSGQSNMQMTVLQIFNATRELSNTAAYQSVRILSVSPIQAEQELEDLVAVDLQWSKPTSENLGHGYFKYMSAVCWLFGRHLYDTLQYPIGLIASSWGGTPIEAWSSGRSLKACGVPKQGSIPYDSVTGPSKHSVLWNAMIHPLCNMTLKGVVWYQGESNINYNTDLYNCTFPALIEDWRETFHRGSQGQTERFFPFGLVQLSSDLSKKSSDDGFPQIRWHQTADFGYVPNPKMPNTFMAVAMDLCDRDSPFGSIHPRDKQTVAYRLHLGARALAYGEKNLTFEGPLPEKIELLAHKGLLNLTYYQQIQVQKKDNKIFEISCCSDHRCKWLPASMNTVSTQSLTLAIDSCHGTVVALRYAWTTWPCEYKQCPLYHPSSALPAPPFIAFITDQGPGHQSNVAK
TDP2 inh: blocks human TDP2 phosphodiesterase activity. recombinant TDP2, T5PNP hydrolysis, p-nitrophenol absorbance 415 nm. hit rate 0.34% among 370,000. inhibition, % at 12.8 µM. O95551. AID 720702;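 active = inhibition above the mean of all tested compounds plus 3 SD, set per campaign, cut at about 25% in these data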
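Evaluation: % inhibition relative to enzyme-containing and enzyme-free wells. Material: recombinant human TDP2. Benchmarks: enzyme-free and DMSO wells. Timing: enzyme reaction with compound for 2 h at 37 °C. Compound dosing: 12.8 µM only. Measured by: p-Nitrophenol epi absorbance. Reagent: T5PNP substrate at 5 mM, a TopII-DNA adduct mimic. Replication: single well per compound.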
mABHD4 conf: ABHD4 (mouse) inhibition, FP confirmation; shares compounds with mABHD4 FP; hit rate 55% among 1,800; purified mABHD4, FP-Rh probe fluorescence polarization; inhibition, % at 8.92 µM;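 active = mean inhibition across replicates above the hit cutoff set in the primary screen, cut at about 30% in these data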
Of the large screens only hits and unclear results are named; the others gave an inactive call (follow-up assays come after a bar, where shown); ! = a repeat was not active.

CCn1nc(C)cc1C(=O)NC1CC(C)(C)Cc2c1cnn2-c1cccc(F)c1 (configuration not stated)	none
CC(C)(C)c1ccc(S(=O)(=O)NC(=O)C2(C)CCN2C(=O)Cc2ccc(-c3ccccc3)cc2)cc1 (configuration not stated)	mABHD4 FP 44.6 (no result: HTRA1 inh) | mABHD4 conf inactive
O=C1C(Cl)=C(Nc2ccc(O)cc2)C(=O)c2ccccc21	mABHD4 FP 41.0 | mABHD4 conf 54.0
CC(C)c1ccc(Nc2ccc(C(=O)O)cc2[N+](=O)[O-])cc1	mABHD4 FP 60.8 | mABHD4 conf 69.0
COC(=O)[C@]12C[C@H](CC(=O)N3CCCCC3)C(=O)N(Cc3ccc4c(c3)OCO4)C1=C[C@H](COCc1ccccc1)O[C@@H]2C	none (no result: HTRA1 inh)
O=C(O)c1ccc2c(c1)C(=O)/C(=C\c1ccco1)C2=O	mABHD4 FP 30.1, LEDGF integ inh 79.4 | mABHD4 conf inactive
O=C1Cc2cc(S(=O)(=O)N3CCN(c4ccc(C(=O)O)cc4)CC3)ccc2N1	mABHD4 FP 33 (no result: HTRA1 inh) | mABHD4 conf inactive
COC(=O)[C@]12C[C@H](CC(=O)N3CCCC3)C(=O)N(CCC3=CCCCC3)C1=C[C@H](C1CCCC1)O[C@@H]2C	none (no result: HTRA1 inh, TCR CD3 inh)
CNCCNC[C@H](Cc1cccc2ccccc12)NCCc1ccccc1	none
O=C(N1CCCC1)n1ncc(-c2ccc(-c3ccccc3)cc2)n1	mABHD4 FP 47 (no result: HTRA1 inh, TCR CD3 inh) | mABHD4 conf 42
O=[N+]([O-])c1c(Nc2ccccc2O)cc(Cl)c2nonc12	mABHD4 FP 33.2 | mABHD4 conf 49.1
COc1cc(/C=C(\C#N)C(=O)N2CCc3ccccc32)ccc1O	none
N=C1S/C(=C\c2ccc(-c3ccccc3C(=O)O)o2)C(=O)N1c1ccc2c(c1)OCO2	mABHD4 FP 49 | mABHD4 conf 63
CC1CCCN(C(=O)COC(=O)CNC(=O)c2sc3ccccc3c2Cl)C1 (configuration not stated)	none
O=C(CSC1=NNC(c2ccccn2)S1)Nc1ccc(C(F)(F)F)cc1 (configuration not stated)	mABHD4 FP 39 | mABHD4 conf inactive
CCOc1ccc(NC(=O)CCC(=O)NNC(=O)c2ccccc2Cl)cc1	none
COC(=O)[C@]12C[C@H](CC(=O)NCCc3ccccc3OC)C(=O)N(Cc3ccc(Cl)cc3Cl)C1=C[C@H](C1CCCC1)O[C@@H]2C	none (no result: HTRA1 inh, TCR CD3 inh)
CCOC(=O)c1c(C)oc2c1c(CN1CCN(CCO)CC1)c(O)c1ccccc12	none
Cc1ccc(CNc2nc(NCc3ccccc3)nc3ccsc23)c(C)c1	mABHD4 FP 35 (no result: HTRA1 inh) | mABHD4 conf 47
F[B-](F)(F)COCc1ccccc1Br	mABHD4 FP 80 | mABHD4 conf 70
O=C(O)c1ccc(N2CCN(c3ccc(Cl)cc3)CC2)c([N+](=O)[O-])c1	mABHD4 FP 38.0 | mABHD4 conf 46.8
C[C@@H]1C=CCCO[C@]12C(=O)N(CC1CC1)c1cccc(Br)c12	mABHD4 FP 39.7 (no result: HTRA1 inh) | mABHD4 conf 40.0
Cn1c(=O)cc(OCCCC(=O)Nc2cc(C(F)(F)F)ccn2)c2ccccc21	none (no result: HTRA1 inh, TCR CD3 inh)
C[C@H]1[C@@H](OC(=O)NC2CCC2)CC[C@@]23CCCN2C(=O)CCC[C@@H]13	none (no result: HTRA1 inh, TCR CD3 inh)
Cc1cc(O)c(-c2cc(O)c(C)cc2O)cc1O	mABHD4 FP 32.0 | mABHD4 conf inactive
CCNC(=O)Nc1nc2ccccc2s1	none
CC(C)CC(=O)Nc1ccc(C(=O)COC(=O)C2=COCCO2)cc1	mABHD4 FP 94.7 | mABHD4 conf inactive
Nc1ncnc2c1ncn2[C@@H]1O[C@H](CNC(=O)[C@@H]2CCCN2S(=O)(=O)c2ccc(F)cc2)[C@@H](O)[C@H]1O	none
CC(C)c1ccc(S(=O)(=O)N2CCN(CC(=O)Nc3ccc(Cl)cc3F)CC2)cc1	none
CCOC(=O)c1c(C)[nH]c2cc(Br)c(O)cc12	mABHD4 FP 38.8 | mABHD4 conf 59.7
NC(CO)C(=O)NNCc1ccc(O)c(O)c1O (configuration not stated)	mABHD4 FP 37, LEDGF integ inh 43 | mABHD4 conf inactive
CC1=C(C#N)C(=O)NC(=O)/C1=C\c1ccc(-c2ccc(C)cc2[N+](=O)[O-])o1	mABHD4 FP 32 | mABHD4 conf 33
Cc1ccc(C)c(S(=O)(=O)N2CCN(CC(=O)Nc3sccc3C#N)CC2)c1	none
CCCSC1=N/C(=C\c2ccc([N+](=O)[O-])o2)C(=O)S1	mABHD4 FP 38.4, LEDGF integ inh 35.3 | mABHD4 conf inactive
COC(=O)c1ccc(Nc2nnc(-c3ccc(C)c(S(=O)(=O)NCC4CCCO4)c3)c3ccccc23)cc1 (configuration not stated)	none
Oc1ccc(Br)cc1C=Nc1ccc2c3c(cccc13)CC2	mABHD4 FP 54.8 | mABHD4 conf inactive
COC(=O)[C@]12C=CCN1[C@@H](c1ccc(C(F)(F)F)cc1)c1c(c3ccccc3n1S(=O)(=O)c1ccc(C)cc1)C2	none (no result: HTRA1 inh, TCR CD3 inh)
Cc1ccn2c(NC3CCCCC3)c(-c3cccc(SC4CCCCC4)c3)nc2c1	mABHD4 FP 30.8! | mABHD4 conf inactive
COc1ccccc1NS(=O)(=O)c1ccc(O)c(C(=O)OCC(=O)N2c3ccccc3CC2C)c1 (configuration not stated)	mABHD4 FP 35 | mABHD4 conf inactive
O=[N+]([O-])c1ccc(O)c(C=Nc2ccc3c(c2)OCO3)c1	none
CCOC(=O)c1c(CSc2ccc(C)cc2)n(C)c2cc(Br)c(O)c(CN(C)C)c12	mABHD4 FP 40 | mABHD4 conf inactive
CC(C)N1Cc2nnn(Cc3ccccc3)c2-c2cc(F)ccc2S1(=O)=O	none (no result: HTRA1 inh, TCR CD3 inh)
F[B-](F)(F)COCc1ccccc1C#Cc1ccccc1	mABHD4 FP 77 (no result: HTRA1 inh) | mABHD4 conf 79
Oc1ccc(Cl)cc1C=Nc1ccccc1Br	none
COc1ccccc1OCCNC(=O)c1ccc2c(c1)OCCO2	mABHD4 FP 31 | mABHD4 conf inactive
CC(C)Cn1c(=O)cc(N2CCN(c3cccc(C(F)(F)F)c3)CC2)[nH]c1=O	none (no result: HTRA1 inh, TCR CD3 inh)
Cc1cccc(N(CC(=O)NCc2ccc3c(c2)OCO3)C(=O)CCC(=O)Nc2ccccn2)c1C	none
CCCCCc1ccc(OCCC[n+]2ccccc2)c(CCCCC)c1	none
O=S1(=O)N[C@@H](Cc2ccccc2)COc2cc(N3CCOCC3)ccc21	none (no result: HTRA1 inh)
CCOC(=O)c1ccc(N2NC(=O)/C(=C/c3ccc(OC(=O)c4ccco4)c(OC)c3)C2=O)cc1	mABHD4 FP 33 (no result: HTRA1 inh) | mABHD4 conf inactive
CCOC(=O)c1ccc(N2CSC3=C(C#N)C(c4ccc(OC)cc4OC)CC(=O)N3C2)cc1 (configuration not stated)	none
O=C(O)CC1(O)C(=O)N(Cc2ccccc2)c2ccccc21 (configuration not stated)	none
